According to paper PMC3752283 (The Analyst, 2013):
Positions of bridges follow the written chain, without caps; N, C: chain ends. Non-standard residues stand in square brackets, D forms with d. Residues, ends and D or L forms follow the SMILES beside them. *: point of attachment. 6FAM = O=C1OC2(c3ccc(O)cc3Oc3cc(O)ccc32)c2cc(C(=O)*)ccc21; PEG3 = NCCOCCOCCOCCC(=O)O

Assay: Lysate degradation assay
Type: in vitro ADME, mouse
Settings: for time for 90% degradation of the peptide: Baf/BCR-ABL cell lysate, 3 mg mL^-1 protein, 2 μM peptide, 37 °C, CE-LIF; for half-life at 2 μM: mouse, Baf/BCR-ABL cell lysate (cytosolic), pH 7.4
Method in brief: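 Mouse B-cell lymphoma Baf/BCR-ABL cells washed and resuspended in cold ECB (pH 7.4), then lysed by three cycles of liquid nitrogen (1 min) and 37 °C thaw; supernatant kept after 14,000 × g, 4 °C, 5 min. Peptide at 2 μM in lysate (3 mg mL−1 protein), 37 °C, triplicate. Timed aliquots quenched with HCl (100 mM final) and 95 °C for 4 min. Intact fraction = intact-peak area / total peak area.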

Row | time for 90% degradation of the peptide [min] | half-life at 2 μM [min] | increase in half-life over the control peptide (Baf/BCR-ABL cytosolic lysate) [fold] | SMILES
1 | 25 | 9.2 ± 1.2 |  | CC[C@H](C)[C@H](NC(=O)[C@H](C)NC(=O)[C@H](CCC(=O)O)NC(=O)[C@H](CCCCNC(=O)c1ccc2c(c1)C1(OC2=O)c2ccc(O)cc2Oc2cc(O)ccc21)NC(=O)CCOCCOCCOCCNC(=O)CCOCCOCCOCCNC(=O)[C@@H]1CSCC(=O)N[C@@H](Cc2c[nH]c3ccccc23)C(=O)N2CCC[C@@H]2C(=O)NCC(=O)N[C@@H](CCCNC(=N)N)C(=O)N1)C(=O)N[C@@H](Cc1ccc(O)cc1)C(=O)N[C@@H](C)C(=O)N[C@@H](C)C(=O)N1CCC[C@H]1C(=O)N[C@@H](Cc1ccccc1)C(=O)N[C@@H](C)C(=O)N[C@@H](CCCCN)C(=O)N[C@@H](CCCCN)C(=O)N[C@@H](CCCCN)C(N)=O [Peptide 4] ({CH2CO}-W[dP]GRC[PEG3][PEG3]K(6FAM)EAIYAAPFAKKK-NH2; thioether N-5)
2 | ≤ 10 | 4.8 ± 0.4 | ~10 | CC[C@H](C)[C@H](NC(=O)[C@H](C)NC(=O)[C@H](CCC(=O)O)NC(=O)[C@H](CCCCNC(=O)c1ccc2c(c1)C1(OC2=O)c2ccc(O)cc2Oc2cc(O)ccc21)NC(=O)CCOCCOCCOCCNC(=O)CCOCCOCCOCCNC(=O)[C@H](CCCNC(=N)N)NC(=O)CNC(=O)[C@H]1CCCN1C(=O)[C@@H](N)Cc1c[nH]c2ccccc12)C(=O)N[C@@H](Cc1ccc(O)cc1)C(=O)N[C@@H](C)C(=O)N[C@@H](C)C(=O)N1CCC[C@H]1C(=O)N[C@@H](Cc1ccccc1)C(=O)N[C@@H](C)C(=O)N[C@@H](CCCCN)C(=O)N[C@@H](CCCCN)C(=O)N[C@@H](CCCCN)C(N)=O [Peptide 2] (H-W[dP]GR[PEG3][PEG3]K(6FAM)EAIYAAPFAKKK-NH2; N-terminus assumed)
